Screening results as filed in PubChem BioAssay.
Rows were chosen to be rich in hits. Some 5.8% of all compounds tested hit in one or more screens of this group.
Pf Dd2 growth: inhibitors of Plasmodium falciparum Dd2 growth | P. falciparum Dd2 growth, SYBR Green, 72 h; active compounds read low | activity change, % at 10 µM | 94,000 tested, 2.3% active | AID 1159554; in the data active = activity change below about -80%; inconclusive = no clear call, values can overlap the other calls
T cruzi growth-1: inhibitors of T. cruzi proliferation | T. cruzi beta-gal in NIH3T3, GalScreen luminescence, 90 h | inhibition, % at 8.34 µM | 77,000 tested, 5.9% active | AID 624255;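 active = mean inhibition above about 93%, with at least 55% of replicates each passing it, limit read from the data, passing the limit was not always enough; inconclusive = only one of those two conditions holds; inactive = neither condition holds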
KDM4C inh: blocks human GASC-1 (KDM4C) demethylase activity | inhibition, % at 12.5 µM | GST-KDM4C 2-372, H3K9me3 peptide, LANCE TR-FRET | AID 720574 | 96,000 tested, 0.15% active;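 active = mean replicate inhibition above about 25%, with at least 55% of replicates also reaching it, limit read from the data, passing the limit was not always enough; inconclusive = only one of those two conditions met; inactive = neither condition met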
Target sequence (Q9H3R0 2-372 limits assumed): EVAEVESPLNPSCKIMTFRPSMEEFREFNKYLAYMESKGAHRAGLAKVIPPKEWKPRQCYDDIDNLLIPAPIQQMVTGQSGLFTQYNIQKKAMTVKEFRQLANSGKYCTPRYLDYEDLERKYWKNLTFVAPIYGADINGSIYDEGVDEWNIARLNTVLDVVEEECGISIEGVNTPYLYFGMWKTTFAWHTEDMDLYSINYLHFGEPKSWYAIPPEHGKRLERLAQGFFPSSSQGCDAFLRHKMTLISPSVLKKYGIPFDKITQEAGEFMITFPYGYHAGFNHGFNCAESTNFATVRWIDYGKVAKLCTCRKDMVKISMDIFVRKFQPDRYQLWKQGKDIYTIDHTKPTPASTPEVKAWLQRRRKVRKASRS
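System: N-terminal GST-fused human GASC-1 (KDM4C) fragment, residues 2-372; amount: enzyme final amount 10 nM; incubation: reaction 30 min RT, detection step 1 h RT; medium: HEPES buffer, pH 7.5, plus ascorbate; technique: LANCE TR-FRET, Eu antibody, ULight-streptavidin, EDTA, ex 340 nm, em 618/671 nm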
IDH1 mut inh: blocks human IDH1 R132H reductase activity; 70,000 tested, 0.18% active; diaphorase/resazurin fluorescence, 60 min; inhibition, % at 10 µM; O75874; AID 624101; in the data active = inhibition above about 34%; inconclusive = no clear call, values can overlap the other calls; inactive = below about 11%;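 also: 0% = DMSO and 100% = no enzyme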
Target sequence (O75874 whole entry R132H): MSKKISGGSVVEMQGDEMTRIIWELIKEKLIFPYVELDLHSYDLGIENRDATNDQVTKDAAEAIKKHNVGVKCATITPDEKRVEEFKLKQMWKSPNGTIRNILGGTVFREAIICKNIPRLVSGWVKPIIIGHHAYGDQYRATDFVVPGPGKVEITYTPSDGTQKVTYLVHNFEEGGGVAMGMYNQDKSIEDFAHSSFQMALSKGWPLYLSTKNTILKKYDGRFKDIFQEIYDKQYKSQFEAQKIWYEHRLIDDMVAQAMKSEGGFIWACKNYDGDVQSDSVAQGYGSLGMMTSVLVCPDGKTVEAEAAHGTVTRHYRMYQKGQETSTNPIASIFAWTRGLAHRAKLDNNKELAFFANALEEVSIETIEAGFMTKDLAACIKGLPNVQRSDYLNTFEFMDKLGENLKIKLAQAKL
T cruzi growth-2: Trypanosoma cruzi proliferation inhibition; AID 651739; shares compounds with T cruzi growth-1; inhibition, % at 8.35 µM; T. cruzi beta-gal in NIH3T3, GalScreen luminescence, 90 h; 5,600 tested, 72% active;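 active = mean replicate inhibition above about 95% and at least 55% of replicates individually reaching it, limit read from the data; inconclusive = only one of the two criteria is met; inactive = neither criterion is met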
T cruzi growth-3: inhibitors of T. cruzi proliferation. shares compounds with T cruzi growth-1. T. cruzi beta-gal in NIH3T3, GalScreen luminescence, 90 h. inhibition, % at 2.09 µM. 5,600 tested, 21% active;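 active = mean inhibition above about 95%, with at least 55% of replicates also reaching it, limit read from the data; inconclusive = meets just one of the two conditions; inactive = meets neither condition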;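 also: plate controls were neutral control median for no effect and positive control median for full effect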
NIH3T3 tox: kills mouse NIH/3T3 fibroblasts; shares compounds with T cruzi growth-1; NIH/3T3 viability, CellTiter-Glo ATP luminescence, 90 h; cytotoxicity (signal decrease), % at 8.35 µM; 5,600 tested, 14% active; AID 651742;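 active = mean signal decrease across replicates above about 35% based on untreated-well scatter, with enough replicates individually passing, limit read from the data; inconclusive = no rule stated though some were filed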;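 also: 0% = median of neutral control wells and 100% = median of positive control wells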
3T3 cytotox 2: cytotoxicity in mouse NIH/3T3 fibroblasts | AID 651744 | inhibition, % at 24.9 µM | shares compounds with T cruzi growth-1 | NIH/3T3 viability, CellTiter-Glo ATP luminescence, 90 h | 5,600 tested, 56% active;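 active = mean loss of cell viability signal at or above a set limit, and enough replicates individually reaching it; inconclusive = meets only the mean limit or only the replicate share; inactive = meets neither condition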;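 also: 0% = median of neutral control wells and 100% = median of positive control wells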
* marks the source's active call; other numbers are inactive results; ? = inconclusive; nt = no result given.

SMILES	Pf Dd2 growth	T cruzi growth-1	KDM4C inh	IDH1 mut inh	T cruzi growth-2	T cruzi growth-3	NIH3T3 tox	3T3 cytotox 2
CN(C)CC(=O)N1[C@H](C#N)[C@H](c2ccc(C#CC3CCCC3)cc2)[C@H]1CO	-30.2	98.5*	2.8	nt	95.7*	66.4	-9.4	106.5*
Cc1cccc(C)c1N(CC(=O)N1CCN(C)CC1)S(C)(=O)=O	nt	nt	nt	0.1	nt	nt	nt	nt
C[C@@H]1CN([C@@H](C)CO)C(=O)c2c(c3ccccc3n2C)-c2ccccc2CO[C@H]1CN(C)Cc1cccnc1	-27.9	91.7	-0.5	nt	nt	nt	nt	nt
C[C@@H]1CN([C@H](C)CO)S(=O)(=O)c2ccc(C#CC3CC3)cc2O[C@H]1CN(C)C(=O)Nc1cc(F)ccc1F	-50.7	76.4	1.2	-0.4	nt	nt	nt	nt
C[C@@H]1CN([C@H](C)CO)C(=O)Cc2cc(NS(=O)(=O)c3ccc(F)cc3)ccc2O[C@H]1CN(C)S(C)(=O)=O	11.4	52.0	-0.2	-0.1	nt	nt	nt	nt
COc1ccc(NC(=O)Nc2ccc3c(c2)C(=O)N([C@@H](C)CO)C[C@@H](C)[C@@H](CN(C)Cc2ccc(-c4ccccc4)cc2)O3)cc1	20.7	99.7*	-3.1	1.9	104.4*	107.9*	55.4*	83.7*
C[C@H]1CN([C@@H](C)CO)S(=O)(=O)c2ccc(C#Cc3ccccc3F)cc2O[C@@H]1CN(C)C(=O)Cc1ccncc1	-50.7	nt	-1.9	0.3	nt	nt	nt	nt
COc1cccc(S(=O)(=O)N2C[C@H](O)COC[C@H]3O[C@@H](CC(=O)N4CCOCC4)CC[C@@H]32)c1	0.1	?	0.2	nt	12.5	13.9	10.8	1.3
COc1ccc2c3c(n(C)c2c1)[C@H](CO)N(Cc1cc(F)ccc1F)CC31CCN(C(=O)C2CC2)CC1	?	nt	1.3	nt	nt	nt	nt	nt
O=C(C1CCCC1)N1CCCCN2[C@H](CO)[C@@H](c3ccc(-c4ccncc4)cc3)[C@H]2C1	45.2	?	nt	nt	55.2	36.0	10.7	18.6
OC[C@H]1[C@H](c2ccc(C#CC3CC3)cc2)[C@H]2CN(CCC(F)(F)F)CCCCN21	1.0	98.4*	nt	nt	110.6*	31.8	34.0	105.9*
OC[C@H]1Nc2ccc(C#Cc3ccccc3)cc2[C@@H]2[C@H]1CCN2Cc1nccs1	-46.6	97.9*	0.4	nt	97.4*	100.6*	-2.6	104.0*
C[C@H](CO)N1C[C@H](C)[C@H](CN(C)C(=O)Nc2ccc(F)cc2)OCCCC[C@H](C)Oc2ccc(NC(=O)c3ccccc3)cc2C1=O	-56.8	?	-1.9	0.4	106.7*	76.1	-23.3	1.7
C[C@@H](O)C#Cc1ccc([C@@H]2[C@@H](CO)N3CCCCN(C(=O)c4cccc(F)c4)C[C@@H]23)cc1	28.1	72.7	1.4	nt	nt	nt	nt	nt
C/C=C/c1ccc2c(c1)O[C@H](CN(C)C(=O)Nc1ccccc1)[C@@H](C)CN([C@H](C)CO)S2(=O)=O	8.5	45.0	-2.1	0.0	nt	nt	nt	nt
O=C(COc1cccc(NC(=O)c2ccc(Br)cc2)c1)c1ccc(F)cc1	nt	nt	nt	-0.1	nt	nt	nt	nt
C[C@H](NC(=O)[C@@H]1N[C@@H]2c3ccc(C4=CCCC4)c(=O)n3C[C@@H]2[C@H]1CO)c1ccccc1	nt	96.7*	0.4	nt	40.1	-37.3	1.1	-10.1
CCCc1cn(CC[C@@H]2CC[C@H](NC(=O)C3CCC3)[C@H](CO)O2)nn1	4.0	nt	8.0	-0.1	nt	nt	nt	nt
C[C@@H]1CN([C@@H](C)CO)S(=O)(=O)c2ccc(-c3ccccc3)cc2O[C@H]1CN(C)C(=O)C1CCCCC1	-49.9	?	-2.4	nt	97.3*	52.5	33.6	-0.2
C[C@H](CO)N1C[C@H](C)[C@H](CN(C)Cc2ccc(Oc3ccccc3)cc2)Oc2ccc(N(C)C)cc2C1=O	-10.5	98.1*	-0.8	0.7	?	8.3	-6.2	101.4*
C[C@@H]1CN([C@@H](C)CO)S(=O)(=O)c2ccc(-c3cccc(C#N)c3)cc2O[C@H]1CN(C)C(=O)c1ccccc1	-53.7	67.1	0.0	0.2	nt	nt	nt	nt
N#C[C@H]1[C@@H](c2ccc(C#Cc3cccc(F)c3)cc2)[C@H](CO)N1C(=O)C1CCCC1	-22.3	100.4*	-2.3	nt	92.2	105.4*	8.9	103.4*
CCCC#Cc1ccc2c(c1)O[C@@H](CN(C)C(=O)Nc1ccc(OC)cc1)[C@@H](C)CN([C@H](C)CO)S2(=O)=O	-68.4	104.5*	-0.6	nt	111.9*	49.8	1.3	31.2
CCc1cnc(N2[C@H](C#N)[C@H](c3ccc(C#CCC4CCCC4)cc3)[C@H]2CO)s1	-29.4	94.5	-3.9	nt	nt	nt	nt	nt
CN1c2ccc(-c3cccc(C#N)c3)cc2[C@@H]2[C@@H](CCN2S(=O)(=O)c2ccccc2F)[C@@H]1CO	-32.9	91.8*	-1.2	nt	108.2*	69.7	?	6.1
SMILES	Pf Dd2 growth	T cruzi growth-1	KDM4C inh	IDH1 mut inh	T cruzi growth-2	T cruzi growth-3	NIH3T3 tox	3T3 cytotox 2
C[C@H]1CCCCO[C@H](CN(C)C(=O)Nc2ccc(F)cc2)[C@@H](C)CN([C@@H](C)CO)C(=O)c2cc(NC(=O)Nc3ccc(C(F)(F)F)cc3)ccc2O1	-57.4	85.6	-1.6	nt	nt	nt	nt	nt
O=C(Nc1cc(F)ccc1F)N1CCCCN2[C@H](C1)[C@H](c1ccc(-c3ccccc3)cc1)[C@@H]2CO	-6.9	99.2*	-0.8	nt	107.6*	60.5	29.9	20.0
C[C@@H]1CN([C@@H](C)CO)C(=O)c2cc(/C=C/c3ccccc3)cnc2O[C@H]1CN(C)C(=O)Nc1ccccc1F	-51.5	126.3*	-4.0	-2.0	108.0*	105.1*	-3.1	17.1
C[C@@H]1CN([C@H](C)CO)S(=O)(=O)c2ccc(C#Cc3ccccn3)cc2O[C@@H]1CN(C)Cc1ccccc1	-19.8	100.8*	-3.1	-2.0	73.4	52.6	4.1	98.5*
CO[C@H]1CN(C)C(=O)c2cc(NC(=O)c3ccno3)ccc2OC[C@@H](C)N(S(C)(=O)=O)C[C@H]1C	28.7	-11.1	0.4	-0.2	nt	nt	nt	nt
Cc1ccc(S(=O)(=O)N(C)C[C@@H]2Oc3cc(-c4cccc(F)c4)ccc3S(=O)(=O)N([C@H](C)CO)C[C@@H]2C)cc1	-53.0	127.1*	0.2	nt	105.0*	?	?	42.6*
C[C@H](CO)N1C[C@H](C)[C@H](CN(C)Cc2ccc(O)cc2)OCc2ccccc2-c2c(n(C)c3ccccc23)C1=O	30.3	nt	1.3	nt	nt	nt	nt	nt
